Assay results from ChEMBL document CHEMBL4350954, “Identification of Thienopyrimidine Scaffold as an Inhibitor of the ABC Transport Protein ABCC1 (MRP1) and Related Transporters Using a Combined Virtual Screening Approach” (J Med Chem, 2019).

Legend:
Type in all cases: cell-based
[1] = molecular target: T1, ABCG2 (BCRP) (Homo sapiens, UniProt Q9UNQ0); test: Inhibition of ABCG2 (unknown origin) expressed in MDCK2 cells co-expressing BCRP (unknown origin) assessed as effect on pheophorbide A accumulation at 10 uM pre-incubated for 20 mins followed by pheophorbide A addition and measured after 120 mins by flow cytometric analysis relative to Ko143; settings: probe pheophorbide A
T1 sequence (Q9UNQ0 whole entry): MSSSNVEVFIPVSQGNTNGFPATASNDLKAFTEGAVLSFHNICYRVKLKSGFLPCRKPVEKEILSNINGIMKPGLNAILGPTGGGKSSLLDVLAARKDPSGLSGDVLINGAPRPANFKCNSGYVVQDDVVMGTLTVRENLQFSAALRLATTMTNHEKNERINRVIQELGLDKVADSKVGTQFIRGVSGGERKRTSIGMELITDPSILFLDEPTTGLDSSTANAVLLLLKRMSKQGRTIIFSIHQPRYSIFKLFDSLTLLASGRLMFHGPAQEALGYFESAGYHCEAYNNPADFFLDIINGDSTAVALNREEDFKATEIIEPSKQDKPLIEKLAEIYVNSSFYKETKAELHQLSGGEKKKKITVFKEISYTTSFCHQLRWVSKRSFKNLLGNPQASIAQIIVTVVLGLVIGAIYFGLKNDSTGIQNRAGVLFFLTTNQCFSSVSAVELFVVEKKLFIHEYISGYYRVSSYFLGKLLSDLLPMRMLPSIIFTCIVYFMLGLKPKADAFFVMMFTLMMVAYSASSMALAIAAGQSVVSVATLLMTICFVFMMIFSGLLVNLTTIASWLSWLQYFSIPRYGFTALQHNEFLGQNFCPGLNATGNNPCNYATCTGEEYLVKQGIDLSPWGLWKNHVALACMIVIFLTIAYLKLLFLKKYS
Method in brief: (§1)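 Pheophorbide A accumulation assay in ABCG2-transfected MDCK II BCRP cells. Ko143 at 10 µM set 100% and no compound set 0%. Screening was at 10 µM; compounds reaching >20% (+SEM) got IC50 curves constrained to the Ko143 maximum at 10 µM. Values are reported as mean ± SEM.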

[2] = molecular target: T2, Broad substrate specificity ATP-binding cassette transporter ABCG2 (Homo sapiens, UniProt Q9UNQ0); test: Inhibition of ABCG2 (unknown origin) expressed in MDCK2 cells co-expressing BCRP (unknown origin) assessed as effect on pheophorbide A accumulation pre-incubated for 20 mins followed by pheophorbide A addition and measured after 120 mins by flow cytometric analysis; method in brief: as §1
T2 sequence (Q9UNQ0 whole entry): T1 sequence (Q9UNQ0 whole entry)

[3] = molecular target: T3, Multidrug resistance-associated protein 1 (Homo sapiens, UniProt P33527); test: Inhibition of MRP1 in human COR-L23/R cells assessed reduction in tritiated daunomycin efflux incubated for 2 hrs by radioactivity-based assay
[4] = molecular target: ABCC1 (MRP1) (Homo sapiens, UniProt P33527); test: Inhibition of ABCC1 in human H69AR cells at 10 uM preincubated for 30 mins followed by calcein-AM addition measured at 60 secs time interval by fluorescence assay relative to control; settings: probe calcein-AM
Method in brief: (§2)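 Calcein AM accumulation assay in H69AR small-cell lung cancer cells, which express only ABCC1. Inhibited efflux lets calcein AM build up intracellularly, where esterases cleave it to fluorescent calcein. The screen used 10 µM, scaled to a standard ABCC1 inhibitor at 10 µM as 100%. Hits reaching ≥20% inhibition (+SEM) went on to IC50 curves, constrained to that 100% maximum. Values are means of ≥3 independent experiments in duplicate ± SEM.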

[5] = molecular target: T3, Multidrug resistance-associated protein 1; test: Inhibition of ABCC1 in human H69AR cells preincubated for 30 mins followed by calcein-AM addition measured at 60 secs time interval by fluorescence assay; method in brief: as §2
[6] = molecular target: ABCB1 (P-gp) (Homo sapiens, UniProt P08183); test: Inhibition of ABCB1 in human A2780/ADR cells at 10 uM preincubated for 30 mins followed by calcein AM addition and measured at 60 secs time interval by fluorescence assay relative to cyclosporine A; settings: probe calcein AM
[7] = molecular target: ATP-dependent translocase ABCB1 (Homo sapiens, UniProt P08183); test: Inhibition of ABCB1 in human A2780/ADR cells preincubated for 30 mins followed by calcein AM addition and measured at 60 secs time interval by fluorescence assay
ATP-dependent translocase ABCB1, sequence (P08183 whole entry): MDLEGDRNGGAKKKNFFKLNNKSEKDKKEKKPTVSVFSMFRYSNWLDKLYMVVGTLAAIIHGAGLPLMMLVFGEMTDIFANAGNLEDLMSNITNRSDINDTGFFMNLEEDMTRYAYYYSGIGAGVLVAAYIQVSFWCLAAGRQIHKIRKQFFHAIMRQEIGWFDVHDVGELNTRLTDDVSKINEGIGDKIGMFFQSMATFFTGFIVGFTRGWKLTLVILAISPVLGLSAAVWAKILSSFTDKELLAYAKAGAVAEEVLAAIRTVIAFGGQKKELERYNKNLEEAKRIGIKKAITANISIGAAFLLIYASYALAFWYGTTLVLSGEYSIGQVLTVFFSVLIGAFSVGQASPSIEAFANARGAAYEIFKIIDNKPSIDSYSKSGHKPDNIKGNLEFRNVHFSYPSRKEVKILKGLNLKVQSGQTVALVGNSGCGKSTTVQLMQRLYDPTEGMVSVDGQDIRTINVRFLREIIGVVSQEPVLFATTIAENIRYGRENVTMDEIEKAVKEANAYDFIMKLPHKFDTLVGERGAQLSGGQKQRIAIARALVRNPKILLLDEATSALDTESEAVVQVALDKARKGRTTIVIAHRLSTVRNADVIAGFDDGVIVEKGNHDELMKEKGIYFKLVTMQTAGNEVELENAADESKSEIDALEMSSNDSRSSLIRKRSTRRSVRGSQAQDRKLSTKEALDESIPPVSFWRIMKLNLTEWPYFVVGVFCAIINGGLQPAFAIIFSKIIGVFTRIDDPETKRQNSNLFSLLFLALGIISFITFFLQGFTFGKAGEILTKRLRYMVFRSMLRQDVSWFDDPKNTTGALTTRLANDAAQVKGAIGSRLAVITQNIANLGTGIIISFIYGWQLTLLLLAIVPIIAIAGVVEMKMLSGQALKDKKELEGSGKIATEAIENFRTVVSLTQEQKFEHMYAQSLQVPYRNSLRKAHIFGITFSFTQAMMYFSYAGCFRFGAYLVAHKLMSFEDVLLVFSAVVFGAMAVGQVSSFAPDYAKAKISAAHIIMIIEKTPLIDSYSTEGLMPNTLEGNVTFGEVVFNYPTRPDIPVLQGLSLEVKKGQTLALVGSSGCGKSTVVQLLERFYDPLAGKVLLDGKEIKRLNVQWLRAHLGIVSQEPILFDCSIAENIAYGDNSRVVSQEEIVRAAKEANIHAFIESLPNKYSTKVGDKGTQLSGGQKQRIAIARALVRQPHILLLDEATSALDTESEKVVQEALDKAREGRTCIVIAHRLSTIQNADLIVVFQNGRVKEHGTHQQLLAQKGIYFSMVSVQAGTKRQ

T3 sequence (P33527 whole entry): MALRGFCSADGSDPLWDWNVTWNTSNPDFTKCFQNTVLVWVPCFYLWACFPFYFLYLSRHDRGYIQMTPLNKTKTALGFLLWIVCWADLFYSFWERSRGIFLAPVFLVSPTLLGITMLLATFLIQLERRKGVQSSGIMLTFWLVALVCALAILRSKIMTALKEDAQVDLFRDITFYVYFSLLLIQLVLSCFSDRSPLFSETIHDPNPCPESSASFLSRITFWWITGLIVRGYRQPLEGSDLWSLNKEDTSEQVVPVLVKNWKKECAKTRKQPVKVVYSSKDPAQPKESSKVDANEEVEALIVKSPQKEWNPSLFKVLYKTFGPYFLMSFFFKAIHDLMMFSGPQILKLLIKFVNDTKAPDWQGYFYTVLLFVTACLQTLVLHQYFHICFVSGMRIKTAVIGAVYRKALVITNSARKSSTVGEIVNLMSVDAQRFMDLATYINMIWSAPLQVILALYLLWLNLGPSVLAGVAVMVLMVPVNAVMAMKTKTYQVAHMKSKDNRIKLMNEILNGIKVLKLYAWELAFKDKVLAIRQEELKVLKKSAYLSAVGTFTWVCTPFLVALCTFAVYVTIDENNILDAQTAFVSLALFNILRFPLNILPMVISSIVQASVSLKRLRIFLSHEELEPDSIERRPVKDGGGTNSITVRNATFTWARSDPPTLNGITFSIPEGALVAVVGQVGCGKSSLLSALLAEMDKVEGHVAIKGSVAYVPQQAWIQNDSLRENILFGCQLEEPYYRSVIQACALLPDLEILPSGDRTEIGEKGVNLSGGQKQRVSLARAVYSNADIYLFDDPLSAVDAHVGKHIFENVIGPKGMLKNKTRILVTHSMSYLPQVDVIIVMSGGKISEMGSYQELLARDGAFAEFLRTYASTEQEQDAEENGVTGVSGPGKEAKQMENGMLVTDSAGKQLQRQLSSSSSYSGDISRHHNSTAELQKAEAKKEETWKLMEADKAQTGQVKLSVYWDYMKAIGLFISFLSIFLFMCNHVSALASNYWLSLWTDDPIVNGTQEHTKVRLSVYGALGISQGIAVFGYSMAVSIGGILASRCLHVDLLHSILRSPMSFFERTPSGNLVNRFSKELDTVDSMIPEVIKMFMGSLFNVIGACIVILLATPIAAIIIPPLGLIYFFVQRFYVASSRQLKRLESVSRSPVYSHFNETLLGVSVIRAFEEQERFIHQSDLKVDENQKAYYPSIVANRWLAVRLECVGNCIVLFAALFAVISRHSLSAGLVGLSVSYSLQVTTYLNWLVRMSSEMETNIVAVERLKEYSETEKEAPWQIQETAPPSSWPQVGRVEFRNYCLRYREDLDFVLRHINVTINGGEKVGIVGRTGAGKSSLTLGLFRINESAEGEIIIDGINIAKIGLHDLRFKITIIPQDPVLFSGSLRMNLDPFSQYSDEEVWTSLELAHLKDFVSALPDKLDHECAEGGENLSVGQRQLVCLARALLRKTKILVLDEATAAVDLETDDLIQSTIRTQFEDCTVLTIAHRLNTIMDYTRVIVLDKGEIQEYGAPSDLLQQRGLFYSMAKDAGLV
ABCC1 (MRP1), sequence (P33527 whole entry): as above
ABCB1 (P-gp), sequence (P08183 whole entry): as the sequence (P08183 whole entry) above

Row | inhibition at 2 h, 10 µM [1] [%] | IC50 [2] [µM] | IC50 [3] [µM] | inhibition at 1 min, 10 µM [4] [%] | IC50 [5] [µM] | inhibition at 1 min, 10 µM [6] [%] | IC50 [7] [µM] | Structure (SMILES)
1 | ≥ 20 | 15.4 |  |  |  |  |  | N#Cc1ccc(CN2CCN(C(=O)c3cn(Cc4ccccc4)nc3-c3cccnc3)CC2)cc1
2 |  |  |  |  |  | ≥ 20 | 26.4 | Cc1ccccc1-n1nnnc1SCC(=O)N1CCN(Cc2ccccc2)CC1
3 | ≥ 20 | 14.4 |  |  |  | ≥ 20 | 31 | O=C(CSc1nnc(-c2ccc(F)cc2)o1)N1CCN(Cc2ccc3c(c2)CCO3)CC1
4 | ≥ 20 | 11.8 |  |  |  | ≥ 20 | 14.5 | CCCc1cc(N2CCN(CCOc3cccc4ccccc34)CC2)n2nc3nc(C)cc(C)c3c2n1
5 | ≥ 20 | 11.2 |  |  |  | ≥ 20 | 15.4 | Fc1ccccc1N1CCN(Cc2csc(-c3ccc4c(c3)OCO4)n2)CC1
6 | ≥ 20 | 16 |  | ≥ 20 | 39.3 | ≥ 20 | 27.8 | O=C(c1cc(-c2cccnc2)nc2ccccc12)N1CCN(Cc2cccs2)CC1
7 |  |  |  |  |  | ≥ 20 | 15.6 | Cc1ccccc1-n1c(SCC(=O)N2CCN(Cc3ccccc3)CC2)nnc1-c1cccnc1

Continued, molecule first:

Row | Structure (SMILES) | inhibition at 2 h, 10 µM [1] [%] | IC50 [2] [µM] | IC50 [3] [µM] | inhibition at 1 min, 10 µM [4] [%] | IC50 [5] [µM] | inhibition at 1 min, 10 µM [6] [%] | IC50 [7] [µM]
8 | CCOC(=O)Cn1c2cccc(C(N)=O)c2c2ncnc(N3CCN(CCc4ccc(F)c(F)c4)CC3)c21 |  |  | 0.122 |  |  |  | 
9 | Cc1nc2cc(NC(=O)C3CCCN(c4cc(-n5cccn5)ncn4)C3)ccc2s1 (stereo not drawn) | ≥ 20 | 1.39 |  | ≥ 20 | 22.7 | ≥ 20 | 4.83
10 | Cc1cc(C)c2c(n1)sc1c(N3CCN(Cc4ccccc4Cl)CC3)ncnc12 | ≥ 20 | 8.68 |  |  |  | ≥ 20 | 2.81
11 | O=C(c1ccc2c(c1)OCCO2)C1CCN(C(=O)c2ccc(-n3cccn3)cc2)CC1 | ≥ 20 | 10.4 |  |  |  |  | 
12 | C[C@@]1(C(=O)Nc2ccc(F)nc2)CCCN1c1nc(Nc2cc(C3CC3)n[nH]2)c2cccn2n1 [BMS-754807] | ≥ 20 | 10.2 |  | ≥ 20 | 36.3 | ≥ 20 | 17.7
